Lmaj promast – Leishmania major promastigote growth inhibition | Leishmania major promastigotes, resazurin fluorescence viability | inhibition, % at 10 µM | hit rate 9% among 200,000 | AID 1063; in the data active means inhibition above about 50%;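 further: promastigotes grown with compound for 44 hours at 28 °C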
T cruzi inh – blocks replication of Trypanosoma cruzi. T. cruzi beta-gal in NIH3T3, luminescence, 90 h. inhibition, % (no concentration beside the values). hit rate 1.4% among 300,000. AID 1885;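 active means mean inhibition across valid replicates above about 55%, limit read from the data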;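 further: signal also drops with host cell toxicity which is not excluded here; 0% = plate median of DMSO wells and 100% = zero luminescence signal; higher percent means less beta-gal luminescence so fewer parasites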
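Assay system: NIH/3T3 fibroblasts plus reporter T. cruzi. Amount: NIH/3T3 cells, 5,000 per well. Buffer or medium: DMEM, 2% fetal bovine serum. Doses: compound pinned at 50 nL/well, DMSO. Schedule: ≥90 h infection period, 3 h prior cell attachment. Signal: luminescent β-galactosidase signal after 60 min lysis. Read-out: parasite load inhibition, %.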
MPTP block – blocks calcium-induced mitochondrial swelling | isolated mouse mitochondria, Ca2+ swelling absorbance, 30 min | inhibition, % at 10 µM | hit rate 1.4% among 360,000;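 active means inhibition of 50% or more, scaled per plate between neutral and stimulator controls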;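 further: 0% = DMSO wells given calcium and 100% = 1 mM EGTA wells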
Redox H2O2 prof – compounds producing H2O2 with reducing agent – biochemical, NIH compound library profiling, artefact control for MLSCN library redox annotation, primary screen | DTT-dependent redox cycling H2O2, phenol red/HRP absorbance; 100% = 100 µM peroxide control, 0% = buffer | activation, % at 10 µM | hit rate 0.03% among 200,000 | AID 878;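 active means activation of at least 50% relative to the plate's high and low controls in the primary single-dose screen; inactive means activation below 50%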;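 further: compound incubated with DTT at 0.8 mM final as the reducing agent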
Hep lipid drop – modulators of hepatic lipid droplet formation | AML12 mouse hepatocytes, oleate lipid droplets, BODIPY imaging | inhibition, % at 6.5 µM | hit rate 0.4% among 240,000 | AID 1656;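 active means lipid droplet intensity inhibited by at least 50%, with more than 500 cells counted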
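Technique: fluorescence imaging, 20x objective, two fields per well / Assay system: AML12 hepatocytes (mouse) / Measure: % inhibition of lipid droplet signal / Doses: 6.5 µM single-point dosing / Incubation: overnight exposure / Reagent: 100 µM oleic acid challenge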
Rh123 counter – mitochondrial membrane potential, counter-screen. shares compounds with MPTP block. isolated mitochondria, Rhodamine 123 fluorescence. inhibition, % at 10 µM. hit rate 78% among 5,000; in the data active means inhibition above about 22%;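 further: 0% = DMSO vehicle and 100% = positive control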
* = called active by the depositor. The sample as a whole holds a higher share of hits than the screen did.

What do the screens show for `Cc1ccc(C(=O)Nc2nc(=O)n(C(=O)CC(C)C)s2)cc1`?
Lmaj promast: -10.4; T cruzi inh: -7.9; MPTP block: 58.1*; Redox H2O2 prof: 1.6; Hep lipid drop: -22.7; Rh123 counter: 78.0*

What do the screens show for `CCOC(=O)N1CCN(C(=O)c2cc(COc3ccc4ncccc4c3)on2)CC1`?
Lmaj promast: 3.5; T cruzi inh: -32.7; MPTP block: 37.0; Redox H2O2 prof: -0.4; Hep lipid drop: -73.0

Results for COc1ccc2c(c1)[nH]c1c(N3CCN(Cc4ccc5c(c4)OCO5)CC3)ncnc12 ?
Lmaj promast: 78.3*; T cruzi inh: 33.8; MPTP block: 88.5*; Redox H2O2 prof: -0.5; Rh123 counter: 90.6*

Results for Cc1csc2c(N3CCN(S(=O)(=O)c4ccc(Cl)cc4)CC3)ncnc12 ?
T cruzi inh: 6.6; MPTP block: 66.9*; Hep lipid drop: 5.7; Rh123 counter: 21.0*

What do the screens show for `Cc1cccnc1CN1CCN(C(=O)c2cc(COc3ccc4ncccc4c3)on2)CC1`?
Lmaj promast: 7.0; T cruzi inh: -126.4; MPTP block: 103.7*; Redox H2O2 prof: -0.9; Hep lipid drop: -14.7; Rh123 counter: 102.4*

What do the screens show for `CCOc1ccc(CCNC(=O)C2CSC3(C)CCC(=O)N23)cc1OCC` (stereo not drawn)?
T cruzi inh: 13.7; MPTP block: -0.2; Hep lipid drop: 11.0

How did CN(C)C(CNC(=O)c1cc(S(=O)(=O)N(C)Cc2ccccc2)ccc1Cl)c1ccco1 (stereo not drawn) do in these assays?
T cruzi inh: 5.0; MPTP block: 67.6*; Rh123 counter: 70.1*

How did COc1ccc(OCc2cc(-c3ccc(Cl)cc3)no2)cc1 do in these assays?
Lmaj promast: -3.0; T cruzi inh: -82.9; MPTP block: 0.0; Redox H2O2 prof: -0.5; Hep lipid drop: 23.0

Results for Cc1ccc(NC(=O)c2cc(C(=O)c3cc(Cl)ccc3O)cn(-c3ccc(C)cc3)c2=O)cc1 ?
Lmaj promast: 99.1*; T cruzi inh: 20.1; MPTP block: 91.9*; Redox H2O2 prof: -0.1; Hep lipid drop: -10.7; Rh123 counter: 85.3*

How did O=C(COc1ccccc1)N1CCN=C1SCc1ccc(F)cc1 do in these assays?
T cruzi inh: 14.5; MPTP block: 1.1; Hep lipid drop: 7.4

Results for Cc1[nH]n(C(N)=S)c(=O)c1N=Nc1cccc(C(F)(F)F)c1 ?
T cruzi inh: -13.2; MPTP block: 5.0; Hep lipid drop: -10.4

Results for CN(C)c1ccc(C=c2c3cc(O)ccc3n3c2cc(-c2ccccc2)[n+]3C)cc1 ?
MPTP block: 53.4*; Rh123 counter: 58.9*

What do the screens show for `CN(C)S(=O)(=O)NCCNC(=O)c1cc(OCC(F)(F)F)ccc1OCC(F)(F)F`?
Lmaj promast: -5.8; T cruzi inh: -11.7; MPTP block: 1.3; Redox H2O2 prof: -0.6; Hep lipid drop: 0.6

How did CCCCN(C(=O)Cc1cccc(F)c1)c1c(N)n(CCC)c(=O)[nH]c1=O do in these assays?
Lmaj promast: 2.0; T cruzi inh: 7.2; MPTP block: -1.2; Redox H2O2 prof: -1.7; Hep lipid drop: 14.0

Results for CCCNC(=S)Nc1ccc(Oc2ccccc2)cc1 ?
Lmaj promast: 4.9; T cruzi inh: 17.2; MPTP block: 58.1*; Redox H2O2 prof: 0.1; Hep lipid drop: 8.6; Rh123 counter: 64.5*

Results for Brc1ccccc1OCCNCc1ccccc1 ?
Lmaj promast: 27.6; T cruzi inh: 4.9; MPTP block: 28.0; Redox H2O2 prof: -0.9; Hep lipid drop: 21.5

What do the screens show for `CCn1c(SCc2nc(-c3ccccc3)no2)nnc1-c1cccs1`?
Lmaj promast: 27.6; T cruzi inh: -12.0; MPTP block: 0.4; Redox H2O2 prof: 0.2; Hep lipid drop: -1.6

How did C=CCOc1ccc(Br)cc1CNCCO do in these assays?
Lmaj promast: 9.4; T cruzi inh: 2.6; MPTP block: -0.5; Redox H2O2 prof: -1.0; Hep lipid drop: -24.8

What do the screens show for `Cc1[nH]n(-c2ccc(F)cc2)c(=O)c1/C=N/c1sc2c(c1C#N)CCCC2`?
Lmaj promast: -12.0; T cruzi inh: 5.0; MPTP block: 106.5*; Redox H2O2 prof: -0.7; Rh123 counter: 24.8*

What do the screens show for `Cc1cc(C)c(O)c(-c2cc(C(=O)Nc3ccc(S(=O)(=O)N4CCOCC4)cc3)[nH]n2)c1`?
Lmaj promast: 90.4*; T cruzi inh: 2.4; MPTP block: 92.8*; Redox H2O2 prof: 0.9; Hep lipid drop: 0.0; Rh123 counter: 64.3*

Results for CC(C)N1CC2(CC(c3ccccc3F)=NO2)CN1C(=O)c1ccc(C(C)(C)C)cc1 (stereo not drawn) ?
MPTP block: 1.6

Results for O=C(/C=C/c1cn(CC(O)CN2CCCCC2)c2ccccc12)c1ccccc1 (stereo not drawn) ?
T cruzi inh: 14.3; MPTP block: -2.1; Hep lipid drop: -5.7

Screens deposited in PubChem BioAssay by several laboratories.
